Source: ChEMBL document CHEMBL1129262, “Peptidyl anthraquinones as potential antineoplastic drugs: synthesis, DNA binding, redox cycling, and biological activity” (J Med Chem, 1996)

Experiments:
[1] = tested on: Nucleic Acid; test: Intrinsic Binding constant of compound to DNA at pH 7 and 25 Centigrade; assay type: functional; conditions: Bos taurus
How it was run: (§1)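 DNA titrations were run at constant anthraquinone concentration while the DNA/drug ratio was varied, at 25 °C in 10 mM Tris pH 7.0 with 1 mM EDTA and NaCl added to set ionic strength. Binding was followed by fluorescence quenching, or by absorbance at 500–750 nm for non-fluorescent drugs. McGhee–von Hippel analysis gave the intrinsic constant K and the exclusion parameter n.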

[2] = Exclusion parameter (base pairs); assay type: ADME; how it was run: as §1
[3] = tested on: HeLa; test: Effective concentration against cell growth of HeLa cell line by 50%; assay type: functional; conditions: Homo sapiens, read-out: ED50
How it was run: (§2)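 HeLa and L1210 cells grown in Dulbecco's modified Eagle's medium with 5% fetal calf serum, antibiotics and L-glutamine. Exponentially growing cells were exposed to drug for 1 h at 37 °C. Growth was scored by MTT, after washing and 96 h drug-free culture, or by cell counting after 72 h. Value is the concentration giving 50% growth inhibition.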

[4] = tested on: HL-60; test: Effective concentration against cell growth of HL60 cell line by 50%; assay type: functional; conditions: Homo sapiens, HL-60, read-out: ED50
How it was run: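 HL60 cells grown in RPMI-1640 with 10% fetal calf serum. Exponentially growing cells were exposed to drug for 1 h at 37 °C. Survival was read either by MTT, after washing and 96 h culture in drug-free medium, or by cell counting after 72 h culture. Value is the drug concentration inhibiting cell growth by 50%.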

[5] = tested on: L1210; test: Effective concentration against cell growth of L1210 cell line by 50%; assay type: functional; conditions: Mus musculus, L1210, read-out: ED50; how it was run: as §2
[6] = Exclusion parameter (base pairs; assay type: ADME
How it was run: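 Fluorometric titration at 25 °C in 10 mM Tris pH 7.0, 1 mM EDTA, NaCl set to the chosen ionic strength. DNA/drug ratio varied at constant drug concentration by mixing drug-alone and drug-plus-DNA solutions. Nonfluorescent drugs followed spectrophotometrically at 500–750 nm. Data fitted by McGhee–von Hippel to give K and the exclusion parameter n.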

NCC(=O)NCC(=O)NCC(=O)Nc1ccc(NC(=O)CNC(=O)CNC(=O)CN)c2c1C(=O)c1ccccc1C2=O
K x10e-5 [1]: 2.4 M⁻¹ | Exclusion parameter [2]: 2.4

O=C1c2ccccc2C(=O)c2c(NCCNCCO)ccc(NCCNCCO)c21 [AMETANTRONE]
EC50 [3]: 3100 nM | K x10e-5 [1]: 3.4 M⁻¹ | EC50 [4]: 880 nM | EC50 [5]: 100 nM | Exclusion parameter [6]: 2.7

NCC(=O)NCC(=O)Nc1ccc(N)c2c1C(=O)c1ccccc1C2=O
EC50 [3]: 2700 nM | K x10e-5 [1]: 1.7 M⁻¹ | EC50 [4]: 2000 nM | EC50 [5]: 240 nM | Exclusion parameter [2]: 2.2

NC(Cc1c[nH]c2ccccc12)C(=O)NCC(=O)Nc1ccc(NC(=O)CNC(=O)C(N)Cc2c[nH]c3ccccc23)c2c1C(=O)c1ccccc1C2=O (configuration not stated)
EC50 [4]: 28000 nM

N[C@@H](Cc1c[nH]c2ccccc12)C(=O)NCC(=O)Nc1ccc(NC(=O)CNC(=O)[C@@H](N)Cc2c[nH]c3ccccc23)c2c1C(=O)c1ccccc1C2=O
EC50 [4]: 30000 nM

NCC(=O)Nc1ccc(N)c2c1C(=O)c1ccccc1C2=O
EC50 [3]: 2700 nM | K x10e-5 [1]: 3.6 M⁻¹ | EC50 [4]: 2000 nM | EC50 [5]: 310 nM | Exclusion parameter [2]: 2.1

NCCCC[C@H](N)C(=O)NCC(=O)Nc1ccc(NC(=O)CNC(=O)[C@@H](N)CCCCN)c2c1C(=O)c1ccccc1C2=O
EC50 [3]: > 100000 nM | K x10e-5 [1]: 17.5 M⁻¹ | EC50 [4]: > 100000 nM | Exclusion parameter [2]: 2.3

NCC(=O)Nc1ccc(NC(=O)CN)c2c1C(=O)c1ccccc1C2=O
EC50 [3]: 1600 nM | K x10e-5 [1]: 2.2 M⁻¹ | EC50 [4]: 1900 nM | EC50 [5]: 900 nM | Exclusion parameter [2]: 2.3

NCCCCC(N)C(=O)NCC(=O)Nc1ccc(NC(=O)CNC(=O)C(N)CCCCN)c2c1C(=O)c1ccccc1C2=O (configuration not stated)
EC50 [3]: > 100000 nM | K x10e-5 [1]: 33 M⁻¹ | EC50 [4]: > 100000 nM | Exclusion parameter [2]: 2.4

NCC(=O)NCC(=O)Nc1ccc(NC(=O)CNC(=O)CN)c2c1C(=O)c1ccccc1C2=O
EC50 [3]: 2400 nM | K x10e-5 [1]: 2.4 M⁻¹ | EC50 [4]: 2300 nM | EC50 [5]: 800 nM | Exclusion parameter [2]: 2.5
